Laboratory results published in ChEMBL document CHEMBL4118063, “Design, synthesis and evaluation of aromatic heterocyclic derivatives as potent antifungal agents” (Eur J Med Chem, 2017).
Converted amounts (≈) assume the structure as drawn. One block for each molecule: values may come before it.

Key:
[1] = test system: Candida albicans; assay: Antifungal activity against Candida albicans CPCC 400523 by broth microdilution method; assay type: functional
In short: (§1)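 Serial twofold-style dilution in growth medium per NCCLS broth microdilution guidelines. Compounds dissolved in DMSO before dilution. Fluconazole and itraconazole served as positive controls. MIC was read as the lowest concentration that prevents visible fungal growth.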

[2] = test system: Candida albicans; assay: Antifungal activity against Candida albicans ATCC SC5314 by broth microdilution method; assay type: functional; in short: as §1
[3] = test system: Cryptococcus neoformans; assay: Antifungal activity against Cryptococcus neoformans cgmcc 2.3161 by broth microdilution method; assay type: functional; in short: as §1
[4] = test system: Candida tropicalis; assay: Antifungal activity against Candida tropicalis cgmcc 2.3739 by broth microdilution method; assay type: functional; in short: as §1
[5] = test system: Aspergillus fumigatus; assay: Antifungal activity against Aspergillus fumigatus GIM 3.524 by broth microdilution method; assay type: functional; in short: as §1
[6] = test system: Candida albicans; assay: Antifungal activity against fluconazole-resistant Candida albicans strain 100 by broth microdilution method; assay type: functional
In short: (§2)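 Broth serial dilution in 96-well plates per NCCLS guidelines; compounds dissolved in DMSO and serially diluted into growth medium; MIC taken as lowest concentration inhibiting visible fungal growth. Fluconazole-resistant clinical C. albicans isolates 100 and 103; fluconazole and itraconazole as positive controls.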

[7] = test system: Candida albicans; assay: Antifungal activity against fluconazole-resistant Candida albicans strain 103 by broth microdilution method; assay type: functional; in short: as §2
[8] = biological target: T1, Lanosterol 14-alpha demethylase (Candida albicans (strain SC5314 / ATCC MYA-2876) (Yeast), UniProt P10613); assay: Inhibition of CYP51 in Candida albicans ATCC SC5314 assessed as decrease in ergosterol content by GS-MS analysis
T1 sequence (P10613 whole entry): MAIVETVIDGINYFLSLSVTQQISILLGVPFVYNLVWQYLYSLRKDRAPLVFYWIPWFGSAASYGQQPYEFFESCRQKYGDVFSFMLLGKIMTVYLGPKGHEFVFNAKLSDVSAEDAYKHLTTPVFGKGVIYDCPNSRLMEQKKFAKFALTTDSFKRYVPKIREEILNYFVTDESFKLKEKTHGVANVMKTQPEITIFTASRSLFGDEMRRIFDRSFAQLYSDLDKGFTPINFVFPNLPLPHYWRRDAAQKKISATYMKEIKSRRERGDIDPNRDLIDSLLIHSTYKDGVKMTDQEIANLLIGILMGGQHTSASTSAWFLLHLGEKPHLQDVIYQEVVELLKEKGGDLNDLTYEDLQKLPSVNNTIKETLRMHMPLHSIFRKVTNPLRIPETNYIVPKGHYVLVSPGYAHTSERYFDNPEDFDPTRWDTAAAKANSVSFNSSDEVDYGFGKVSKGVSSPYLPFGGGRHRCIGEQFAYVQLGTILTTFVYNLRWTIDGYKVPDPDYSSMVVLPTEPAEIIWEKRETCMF

[9] = biological target: T1, Lanosterol 14-alpha demethylase; assay: Inhibition of CYP51 in Candida albicans ATCC SC5314 assessed as increase in lanosterol content by GS-MS analysis
[10] = biological target: T1, Lanosterol 14-alpha demethylase; assay: Inhibition of CYP51 in Candida albicans ATCC SC5314 assessed as increase in eburicol content by GS-MS analysis
[11] = biological target: T1, Lanosterol 14-alpha demethylase; assay: Inhibition of CYP51 in Candida albicans ATCC SC5314 assessed as ergosterol content at 0.03125 ug/ml by GS-MS analysis relative to total sterols (reference value: 98.7%); set-up: scale not given: the % may be the effect or the level left
[12] = biological target: T1, Lanosterol 14-alpha demethylase; assay: Inhibition of CYP51 in Candida albicans ATCC SC5314 assessed as ergosterol content at 0.125 ug/ml by GS-MS analysis relative to total sterols (reference value: 98.7%); set-up: scale not given: the % may be the effect or the level left
[13] = biological target: T1, Lanosterol 14-alpha demethylase; assay: Inhibition of CYP51 in Candida albicans ATCC SC5314 assessed as ergosterol content at 0.5 ug/ml by GS-MS analysis relative to total sterols (reference value: 98.7%); set-up: scale not given: the % may be the effect or the level left; settings: at 0.5 µg/mL
[14] = biological target: T1, Lanosterol 14-alpha demethylase; assay: Inhibition of CYP51 in Candida albicans ATCC SC5314 assessed as ergosterol content at 2 ug/ml by GS-MS analysis relative to total sterols (reference value: 98.7%); set-up: scale not given: the % may be the effect or the level left; settings: at 2 µg/mL
[15] = biological target: T1, Lanosterol 14-alpha demethylase; assay: Inhibition of CYP51 in Candida albicans ATCC SC5314 assessed as ergosterol content at 8 ug/ml by GS-MS analysis relative to total sterols (reference value: 98.7%); set-up: scale not given: the % may be the effect or the level left; settings: at 8 µg/mL
[16] = biological target: T1, Lanosterol 14-alpha demethylase; assay: Inhibition of CYP51 in Candida albicans ATCC SC5314 assessed as obtusifoliol content at 0.03125 ug/ml by GS-MS analysis relative to total sterols (reference value: 0.6%); set-up: scale not given: the % may be the effect or the level left
[17] = biological target: T1, Lanosterol 14-alpha demethylase; assay: Inhibition of CYP51 in Candida albicans ATCC SC5314 assessed as obtusifoliol content at 0.125 ug/ml by GS-MS analysis relative to total sterols (reference value: 0.6%); set-up: scale not given: the % may be the effect or the level left
[18] = biological target: T1, Lanosterol 14-alpha demethylase; assay: Inhibition of CYP51 in Candida albicans ATCC SC5314 assessed as obtusifoliol content at 0.5 ug/ml by GS-MS analysis relative to total sterols (reference value: 0.6%); set-up: scale not given: the % may be the effect or the level left; settings: at 0.5 µg/mL
[19] = biological target: T1, Lanosterol 14-alpha demethylase; assay: Inhibition of CYP51 in Candida albicans ATCC SC5314 assessed as obtusifoliol content at 2 ug/ml by GS-MS analysis relative to total sterols (reference value: 0.6%); set-up: scale not given: the % may be the effect or the level left; settings: at 2 µg/mL
[20] = biological target: T1, Lanosterol 14-alpha demethylase; assay: Inhibition of CYP51 in Candida albicans ATCC SC5314 assessed as obtusifoliol content at 8 ug/ml by GS-MS analysis relative to total sterols (reference value: 0.6%); set-up: scale not given: the % may be the effect or the level left; settings: at 8 µg/mL
[21] = biological target: T1, Lanosterol 14-alpha demethylase; assay: Inhibition of CYP51 in Candida albicans ATCC SC5314 assessed as lanosterol content at 0.125 ug/ml by GS-MS analysis relative to total sterols; set-up: scale not given: the % may be the effect or the level left
[22] = biological target: T1, Lanosterol 14-alpha demethylase; assay: Inhibition of CYP51 in Candida albicans ATCC SC5314 assessed as lanosterol content at 0.5 ug/ml by GS-MS analysis relative to total sterols; set-up: scale not given: the % may be the effect or the level left; settings: at 0.5 µg/mL
[23] = biological target: T1, Lanosterol 14-alpha demethylase; assay: Inhibition of CYP51 in Candida albicans ATCC SC5314 assessed as lanosterol content at 2 ug/ml by GS-MS analysis relative to total sterols; set-up: scale not given: the % may be the effect or the level left; settings: at 2 µg/mL
[24] = biological target: T1, Lanosterol 14-alpha demethylase; assay: Inhibition of CYP51 in Candida albicans ATCC SC5314 assessed as lanosterol content at 8 ug/ml by GS-MS analysis relative to total sterols; set-up: scale not given: the % may be the effect or the level left; settings: at 8 µg/mL
[25] = biological target: T1, Lanosterol 14-alpha demethylase; assay: Inhibition of CYP51 in Candida albicans ATCC SC5314 assessed as eburicol content at 0.03125 ug/ml by GS-MS analysis relative to total sterols (reference value: 0.4%); set-up: scale not given: the % may be the effect or the level left
[26] = biological target: T1, Lanosterol 14-alpha demethylase; assay: Inhibition of CYP51 in Candida albicans ATCC SC5314 assessed as eburicol content at 0.125 ug/ml by GS-MS analysis relative to total sterols (reference value: 0.4%); set-up: scale not given: the % may be the effect or the level left
[27] = biological target: T1, Lanosterol 14-alpha demethylase; assay: Inhibition of CYP51 in Candida albicans ATCC SC5314 assessed as eburicol content at 0.5 ug/ml by GS-MS analysis relative to total sterols (reference value: 0.4%); set-up: scale not given: the % may be the effect or the level left; settings: at 0.5 µg/mL
[28] = biological target: T1, Lanosterol 14-alpha demethylase; assay: Inhibition of CYP51 in Candida albicans ATCC SC5314 assessed as eburicol content at 2 ug/ml by GS-MS analysis relative to total sterols (reference value: 0.4%); set-up: scale not given: the % may be the effect or the level left; settings: at 2 µg/mL
[29] = biological target: T1, Lanosterol 14-alpha demethylase; assay: Inhibition of CYP51 in Candida albicans ATCC SC5314 assessed as eburicol content at 8 ug/ml by GS-MS analysis relative to total sterols (reference value: 0.4%); set-up: scale not given: the % may be the effect or the level left; settings: at 8 µg/mL
[30] = Metabolic stability in human plasma assessed as parent compound remaining at 60 mins; assay type: ADME, cell-free; settings: read-out: Stability
[31] = Metabolic stability in human plasma assessed as parent compound remaining at 120 mins; assay type: ADME, cell-free; settings: read-out: Stability

SMILES: CC(C)OC(=O)[C@H](Cn1ccnc1)NC(=O)c1cc(-c2ccccc2F)on1
- MIC [1]: 0.25 µg/mL (≈ 0.647 µM)
- MIC [2]: 0.0625 µg/mL (≈ 0.162 µM)
- MIC [3]: 0.5 µg/mL (≈ 1.29 µM)
- MIC [4]: 0.0312 µg/mL (≈ 0.0809 µM)
- MIC [5]: 4 µg/mL (≈ 10.4 µM)
- MIC [6]: 1 µg/mL (≈ 2.59 µM)
- MIC [7]: 1 µg/mL (≈ 2.59 µM)
- inhibition (INH) [8]: Dose-dependent effect
- inhibition (INH) [9]: Dose-dependent effect
- inhibition (INH) [10]: Dose-dependent effect
- Activity [11]: 93.9%
- Activity [12]: 85.9%
- Activity [13]: 30.8%
- Activity [14]: 5.4%
- Activity [15]: 0.7%
- Activity [16]: 4.3%
- Activity [17]: 6.9%
- Activity [18]: 6.9%
- Activity [19]: 9.2%
- Activity [20]: 8.9%
- Activity [21]: 2.2%
- Activity [22]: 16.7%
- Activity [23]: 22%
- Activity [24]: 26.7%
- Activity [25]: 1.7%
- Activity [26]: 4.9%
- Activity [27]: 45.6%
- Activity [28]: 63.3%
- Activity [29]: 63.7%
- remaining at 1 h [30]: 95.3%
- remaining at 2 h [31]: 91.8%

- MIC [1]: 8 µg/mL (≈ 20.9 µM)
- MIC [2]: 8 µg/mL (≈ 20.9 µM)
- MIC [3]: 16 µg/mL (≈ 41.7 µM)
- MIC [4]: 1 µg/mL (≈ 2.61 µM)
- MIC [5]: > 16 µg/mL
SMILES: CC(C)OC(=O)[C@H](Cn1ccnc1)NC(=O)c1ccc(-c2ccccc2)s1

- MIC [1]: > 16 µg/mL
- MIC [2]: > 16 µg/mL
- MIC [3]: 2 µg/mL (≈ 5.02 µM)
- MIC [4]: 0.125 µg/mL (≈ 0.314 µM)
- MIC [5]: > 16 µg/mL
SMILES: CC(C)COC(=O)[C@H](Cn1ccnc1)NC(=O)c1nc(-c2ccccc2)cs1

- MIC [1]: 4 µg/mL (≈ 10.6 µM)
- MIC [2]: 2 µg/mL (≈ 5.28 µM)
- MIC [3]: 16 µg/mL (≈ 42.3 µM)
- MIC [4]: 1 µg/mL (≈ 2.64 µM)
- MIC [5]: > 16 µg/mL
SMILES: CC(C)OC(=O)[C@H](Cn1ccnc1)NC(=O)c1ccc(-c2ccccc2)nc1

- MIC [1]: 0.25 µg/mL (≈ 0.559 µM)
- MIC [2]: 0.0625 µg/mL (≈ 0.14 µM)
- MIC [3]: 2 µg/mL (≈ 4.47 µM)
- MIC [4]: 0.0312 µg/mL (≈ 0.0699 µM)
- MIC [5]: > 16 µg/mL
SMILES: CC(C)OC(=O)[C@H](Cn1ccnc1)NC(=O)c1cc(-c2ccc(Br)cc2)on1

- MIC [1]: 0.25 µg/mL (≈ 0.632 µM)
- MIC [2]: 0.0625 µg/mL (≈ 0.158 µM)
- MIC [3]: 1 µg/mL (≈ 2.53 µM)
- MIC [4]: 0.0625 µg/mL (≈ 0.158 µM)
- MIC [5]: > 16 µg/mL
SMILES: CC(C)OC(=O)[C@H](Cn1ccnc1)NC(=O)c1ccc(-c2ccccc2F)cc1

- MIC [1]: > 16 µg/mL
- MIC [2]: > 16 µg/mL
- MIC [3]: > 16 µg/mL
- MIC [4]: 8 µg/mL (≈ 21.7 µM)
- MIC [5]: > 16 µg/mL
SMILES: CC(C)OC(=O)[C@H](Cn1ccnc1)NC(=O)c1coc(-c2ccccc2)n1

SMILES: CC(C)COC(=O)[C@H](Cn1ccnc1)NC(=O)c1cc(-c2ccccc2F)on1
- MIC [1]: 0.125 µg/mL (≈ 0.312 µM)
- MIC [2]: 0.0312 µg/mL (≈ 0.078 µM)
- MIC [3]: 0.25 µg/mL (≈ 0.624 µM)
- MIC [4]: 0.0312 µg/mL (≈ 0.078 µM)
- MIC [5]: 4 µg/mL (≈ 9.99 µM)
- MIC [6]: 0.125 µg/mL (≈ 0.312 µM)
- MIC [7]: 0.5 µg/mL (≈ 1.25 µM)
- remaining at 1 h [30]: 74.6%
- remaining at 2 h [31]: 61.4%
